These results are taken from ChEMBL document CHEMBL2010714, “Radical-regulating and antiviral properties of ascorbic acid and its derivatives” (Bioorg Med Chem Lett, 2012).

Series [1] concerns Human alphaherpesvirus 1. Briefly: Antiviral activity against Herpes simplex virus type 1 infected in human RD cells assessed as inhibition of virus-induced cytopathic effect. It is filed as functional, organism-based. The following applies: Human alphaherpesvirus 1, RD. Summed up:
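Human RD cells infected with HSV-1. Cytopathic-effect method. Activity criterion: reduction in virus titer with test compound versus untreated infected control. EC50 and EC90 taken as concentrations suppressing virus replication by 50% and 90%. Maximum non-toxic concentration determined separately in uninfected cultures after 72 h incubation.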

Series [2] is described as follows: Selectivity ratio of MNTD for human RD cells to EC90 for HSV1. It is filed as ADME, cell-based. Summed up:
(§1)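 HSV-1-infected human RD cells were assessed by cytopathic effect. Virus titer reduction relative to untreated control gave concentrations suppressing replication by 50% and 90% (EC50, EC90). Maximum non-toxic concentration was found in uninfected RD cells after 72 h. The ratio divides MNTC by EC50 or EC90.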

A short description of series [3]: Cytotoxicity against human RD cells assessed maximun non-toxic concentration. It counts as cell-based. Summed up: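 Maximum non-toxic concentration determined in uninfected human RD cell culture after 72 h incubation with compound.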
Series [4] is described as follows: Selectivity ratio of MNTD for human RD cells to EC50 for HSV1. It counts as ADME, cell-based. In short, it runs like this:
as §1

Some results are limits rather than exact numbers.

Consider `O=C1O[C@H]([C@@H](O)CO)C(O)=C1O[C@H]1O[C@H](CO)[C@@H](O)[C@H](O)[C@H]1O`, for which the EC50 (as a rule, the concentration needed to bring the measured effect to its halfway point) in series [1] is 16.3 µM. The EC90 (as a rule, the concentration needed for an effect of 90%) in series [1] came to 26.9 µM. The selectivity ratio is 43.9 in series [2] and 72.7 in series [4]. For the same compound, the MNTC in series [3] was found to be 1.18 mM.

In the case of `CCCCCCCCCCCCCCCC(=O)OC[C@H](O)[C@H]1OC(=O)C(O[C@H]2O[C@H](CO)[C@@H](O)[C@H](O)[C@H]2O)=C1O`, in series [1], the EC50 was found to be 4.5 µM and the EC90 was found to be 6.2 µM. In addition, in series [2], the selectivity ratio turned out to be 13.9. In series [3], this compound gave an MNTC of 0.0868 mM. For the same compound, the selectivity ratio in series [4] is 19.2.

In the case of `COC1=C(OC)[C@@H]([C@@H]2COC(C)(C)O2)OC1=O`, the concentration for a half-maximal effect (EC50) in series [1] was over 1640 µM. The same compound had an MNTC in series [3] of 1.64 mM. For the same compound, the selectivity ratio in series [4] is under 1.

Turning to `COC1=C(OC)[C@@H]([C@@H](O)CO)OC1=O`, in series [1], the EC50 turned out to be 1810 µM and the EC90 is 3280 µM. In series [2], the selectivity ratio was determined as 0.6. The compound also registered an MNTC in series [3] of 1.96 mM. Also, the selectivity ratio in series [4] was determined as 1.1.

For `O=C1O[C@H]([C@@H](O)CO)C(O)=C1O` [ASCORBIC ACID], the 50% effective concentration (EC50) in series [1] is over 2270 µM. The compound also registered an MNTC in series [3] of 2.27 mM. Further, the selectivity ratio in series [4] was under 1.

`CCCCCCCCCCCCCCCC(=O)OC[C@H](O)[C@H]1OC(=O)C(O)=C1O` [ASCORBYL PALMITATE]: the EC50 in series [1] was over 240 µM. This compound returned an MNTC in series [3] of 0.24 mM. Further, the selectivity ratio in series [4] is under 1.
